Among the data in ChEMBL document CHEMBL1124883, “Monophosphoric acid diesters of 7 beta-hydroxycholesterol and of pyrimidine nucleosides as potential antitumor agents: synthesis and preliminary evaluation of antitumor activity” (1990) are ILS, Median survival time and CR values, retold here.

By ILS is commonly meant the gain in survival time of treated over control animals, in per cent.

A short description of test [1]: The percentage of increase in life span was determined. In kind it is functional, Mus musculus. A digest of the protocol: (§1)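 Krebs II ascitic carcinoma, 1 × 10^6 cells in 0.25 mL 0.9% NaCl from donor mice with 8-10-day tumors, implanted ip into female Swiss/OF1 mice (20-25 g, six per group). Drugs were given in saline, water or aqueous suspension, 0.2 mL ip daily, starting 24 or 96 h post-implant. Saline controls.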

Test [2] in a line: Evaluated for median survival time against Kreb II murine sarcoma cells in female Swiss/OF1 mice after ip administration of 80 umol/kg per day. Type of test: functional, Mus musculus. An outline of the steps: as §1
A short description of test [3]: Evaluated for median survival time against Kreb II murine sarcoma cells in female Swiss/OF1 mice after ip administration of 84 uM/kg per day. In kind it is functional, Mus musculus. A digest of the protocol: as §1
Test [4] in a line: Evaluated for median survival time against Kreb II murine sarcoma cells in female Swiss/OF1 mice after ip administration of 80 uM/kg per day. Type of test: functional, Mus musculus. An outline of the steps:
as §1

Test [5] is filed under the species Mus musculus. In words: Complete recovery expressed as percent of animals surviving for more than 80 days was determined. Type of test: functional. A digest of the protocol: as §1

As to `CC(C)CCCC(C)[C@H]1CCC2C3C(CC[C@@]21C)[C@@]1(C)CC[C@H](O)CC1=C[C@@H]3O` (stereo in doubt; form 1), the increase in lifespan (ILS) in test [1] was 40%. The Median survival time in test [2] came to 21 days. In test [1], `CC(C)CCCC(C)[C@H]1CCC2C3C(CC[C@@]21C)[C@@]1(C)CC[C@H](O)CC1=C[C@@H]3O` (stereo in doubt; form 2) [listing 1 of 2 here] yielded an ILS of 180%. Also, the Median survival time in test [3] amounted to 42 days. In the case of `CC(C)CCCC(C)[C@H]1CC[C@H]2[C@@H]3[C@@H](O)C=C4C[C@@H](O)CC[C@]4(C)[C@H]3CC[C@]12C.O=c1ccn([C@@H]2O[C@H](CO)[C@@H](O)[C@H]2O)c(=O)[nH]1` (some centres undefined), the increase in lifespan (ILS) in test [1] is on record as 40%. In test [2], the Median survival time came to 21 days. `O=c1[nH]c(=O)n([C@@H]2O[C@H](CO)[C@@H](O)[C@H]2O)cc1F` [5-FLUOROURIDINE]: the ILS in test [1] stood at 93%. Also, in test [4], the Median survival time was found to be 29 days. In the case of `CC(C)CCCC(C)[C@H]1CCC2C3C(CC[C@@]21C)[C@@]1(C)CC[C@H](O)CC1=C[C@@H]3O` (stereo in doubt; form 2) [listing 2 of 2 here], the CR in test [5] worked out at 30%.
